Measurements reported in paper PMC3016492 (Cellular and Molecular Life Sciences: CMLS, 2010).
Like-named read-outs stand apart in the source and are kept apart here.

Columns and labels:
MK5 [1] = target: T1, MK5 (Homo sapiens, UniProt Q8IW41); details: read-out: IC50 MK5; cited from earlier work
T1 sequence (Q8IW41 1-473): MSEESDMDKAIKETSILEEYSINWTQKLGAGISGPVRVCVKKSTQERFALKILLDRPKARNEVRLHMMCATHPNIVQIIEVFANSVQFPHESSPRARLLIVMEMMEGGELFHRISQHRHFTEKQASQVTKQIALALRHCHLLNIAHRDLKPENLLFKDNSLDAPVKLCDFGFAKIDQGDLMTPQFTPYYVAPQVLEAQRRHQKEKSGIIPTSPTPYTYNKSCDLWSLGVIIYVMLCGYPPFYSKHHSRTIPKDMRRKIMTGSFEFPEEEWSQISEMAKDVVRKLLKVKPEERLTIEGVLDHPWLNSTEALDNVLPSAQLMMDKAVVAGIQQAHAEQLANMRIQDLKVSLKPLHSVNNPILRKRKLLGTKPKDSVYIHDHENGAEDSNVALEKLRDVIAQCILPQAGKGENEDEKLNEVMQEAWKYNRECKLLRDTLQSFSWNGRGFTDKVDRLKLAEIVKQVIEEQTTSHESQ

Aurora B = details: 10 μM; cited from earlier work
DYRK1A [2] = target: T2, DYRK1A (Homo sapiens, UniProt Q13627); details: 10 μM; cited from earlier work
IKKβ = details: 10 μM; cited from earlier work
MK3 = MK3 (Homo sapiens, UniProt Q16644); details: 10 μM; cited from earlier work
Sequence of MK3 (Q16644 whole entry, species assumed): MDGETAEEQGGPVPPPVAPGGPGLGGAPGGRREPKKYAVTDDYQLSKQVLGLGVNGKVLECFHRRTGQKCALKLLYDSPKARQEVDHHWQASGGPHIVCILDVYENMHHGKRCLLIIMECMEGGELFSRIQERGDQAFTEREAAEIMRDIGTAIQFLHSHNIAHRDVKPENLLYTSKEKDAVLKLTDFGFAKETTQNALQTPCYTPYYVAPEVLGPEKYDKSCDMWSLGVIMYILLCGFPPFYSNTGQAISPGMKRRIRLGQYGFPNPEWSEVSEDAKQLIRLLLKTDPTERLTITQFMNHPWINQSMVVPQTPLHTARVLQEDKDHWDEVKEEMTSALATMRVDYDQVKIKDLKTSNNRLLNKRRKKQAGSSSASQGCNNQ

ERK8 = details: 10 μM; cited from earlier work
GSK3β = details: 10 μM; cited from earlier work
RSK2 = details: 10 μM; cited from earlier work
MSK1 = details: 10 μM; cited from earlier work
p70^S6K = details: 10 μM; cited from earlier work
PDK1 [3] = target: T3, PDK1 (Homo sapiens, UniProt O15530); details: 10 μM; cited from earlier work
T3 sequence (O15530 1-556): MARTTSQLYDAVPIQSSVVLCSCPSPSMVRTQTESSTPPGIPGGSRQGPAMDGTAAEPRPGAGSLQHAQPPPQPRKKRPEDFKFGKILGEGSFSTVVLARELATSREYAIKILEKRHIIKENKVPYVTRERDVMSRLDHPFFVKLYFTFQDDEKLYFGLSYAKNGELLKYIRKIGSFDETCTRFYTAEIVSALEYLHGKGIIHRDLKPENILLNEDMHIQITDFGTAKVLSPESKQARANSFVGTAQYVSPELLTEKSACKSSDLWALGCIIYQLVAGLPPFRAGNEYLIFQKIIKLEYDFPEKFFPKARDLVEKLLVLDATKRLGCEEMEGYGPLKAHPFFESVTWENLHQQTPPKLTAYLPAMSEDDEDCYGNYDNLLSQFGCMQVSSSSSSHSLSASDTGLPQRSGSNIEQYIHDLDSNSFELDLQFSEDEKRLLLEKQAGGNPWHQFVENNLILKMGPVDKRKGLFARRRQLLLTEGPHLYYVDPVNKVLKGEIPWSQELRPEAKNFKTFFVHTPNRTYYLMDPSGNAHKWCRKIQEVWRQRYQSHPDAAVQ

PHK = details: 10 μM; cited from earlier work
PKA = PKA (Homo sapiens, UniProt P17612); details: 10 μM; cited from earlier work
PKB2 = details: 10 μM; cited from earlier work
PLK1 = PLK1 (Homo sapiens, UniProt P53350); details: 10 μM; cited from earlier work
Sequence of PLK1 (P53350 whole entry): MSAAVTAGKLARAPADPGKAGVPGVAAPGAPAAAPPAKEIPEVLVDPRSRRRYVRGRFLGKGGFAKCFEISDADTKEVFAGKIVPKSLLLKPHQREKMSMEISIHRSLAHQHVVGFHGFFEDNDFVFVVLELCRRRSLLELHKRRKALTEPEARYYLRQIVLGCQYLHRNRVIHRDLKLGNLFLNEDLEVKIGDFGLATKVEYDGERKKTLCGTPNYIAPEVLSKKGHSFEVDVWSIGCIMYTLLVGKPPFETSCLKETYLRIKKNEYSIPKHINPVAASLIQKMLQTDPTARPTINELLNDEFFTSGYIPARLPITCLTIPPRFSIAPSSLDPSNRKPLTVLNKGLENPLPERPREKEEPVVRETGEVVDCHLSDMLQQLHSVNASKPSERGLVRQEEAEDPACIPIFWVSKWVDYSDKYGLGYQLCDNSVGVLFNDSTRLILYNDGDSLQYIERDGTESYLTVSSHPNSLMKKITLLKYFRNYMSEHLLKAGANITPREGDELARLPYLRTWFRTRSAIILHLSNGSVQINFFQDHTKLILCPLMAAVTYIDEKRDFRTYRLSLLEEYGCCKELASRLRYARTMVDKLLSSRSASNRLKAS

p38δ = details: 10 μM; cited from earlier work
smMLCK = details: 10 μM; cited from earlier work
[4] = system: PKA-induced nuclear export of MK5; test: PKA-induced nuclear export of EGFP-MK5 in PC12 cells; format: cell-based; details: 10 μM forskolin, 30 min, no compound 11, untreated control 6%
How it was run: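 PC12 cells were grown in F-12K with 2 mM L-glutamine, 1.5 g/l sodium bicarbonate, 15% horse serum, 2.5% fetal calf serum, penicillin and streptomycin. They were transfected with EGFP-MK5 by nucleofection, then left untreated or pretreated with 20 μM test compound. Next came 10 μM forskolin for 30 min. Cells were fixed in 4% formaldehyde for 10 min and washed in PBS. Several hundred cells were scored by confocal microscopy for nuclear plus cytosolic EGFP-MK5.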

MK5 [5] = target: T1, MK5; details: read-out: IC50 MK5; cited from earlier work; remark: listed apart in the source
ERK2 = ERK2 (Homo sapiens, UniProt P28482); details: 10 μM; cited from earlier work
Sequence of ERK2 (P28482 whole entry): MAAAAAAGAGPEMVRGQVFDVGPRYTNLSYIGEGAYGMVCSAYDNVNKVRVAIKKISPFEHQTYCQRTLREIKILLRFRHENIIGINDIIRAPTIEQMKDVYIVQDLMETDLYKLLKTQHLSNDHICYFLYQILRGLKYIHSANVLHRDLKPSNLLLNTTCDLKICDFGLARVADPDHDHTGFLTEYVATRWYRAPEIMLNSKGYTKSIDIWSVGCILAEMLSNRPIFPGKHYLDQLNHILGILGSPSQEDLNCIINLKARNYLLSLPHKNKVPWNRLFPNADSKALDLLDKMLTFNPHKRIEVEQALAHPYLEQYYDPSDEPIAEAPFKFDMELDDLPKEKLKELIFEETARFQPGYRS

DYRK1A [6] = target: T2, DYRK1A; details: 10 μM; cited from earlier work; remark: listed apart in the source
ROCK-II = details: 10 μM; cited from earlier work
PDK1 [7] = target: T3, PDK1; details: 10 μM; cited from earlier work; remark: listed apart in the source
MK5 [8] = target: T1, MK5; test: MK5 kinase activity against PRAKtide substrate peptide; format: biochemical; details: for inhibition of MK5 enzyme activity (in words): initial screening at 2 mM

For `COc1ccc(C=CC(=O)c2c(O)cc(OC)cc2OC)cc1` [flavokavain A], the IC50 (MK5 [1]) is given as 10 µM, the “inhibition of Aurora B (in words, relative to MK5)” value (Aurora B) is given as “more or to a similar extent” and the “inhibition of DYRK1A (in words, relative to MK5)” value (DYRK1A [2]) is given as “more or to a similar extent”. For the same compound, the “inhibition of IKKβ (in words, relative to MK5)” value (IKKβ) was “more or to a similar extent”, the “inhibition of MK3 (in words, relative to MK5)” value (MK3) was “more or to a similar extent” and the “inhibition of ERK8” value (ERK8) was 40–70%. For the same compound, the “inhibition of GSK3β” value (GSK3β) was 40–70%, the “inhibition of RSK2” value (RSK2) was 40–70% and the “inhibition of MSK1” value (MSK1) was 40–70%. The “inhibition of p70^S6K” value (p70^S6K) was 40–70%, the “inhibition of PDK1” value (PDK1 [3]) was 40–70% and the “inhibition of PHK” value (PHK) was 40–70%. The “inhibition of PKA” value (PKA) was 40–70%, the “inhibition of PKB2” value (PKB2) was 40–70% and the “inhibition of PLK1” value (PLK1) was 40–70%. The “inhibition of p38δ” value (p38δ) was 40–70% and the “inhibition of smMLCK” value (smMLCK) was 40–70%.

With `C=C[C@@]1(C)CC(=O)[C@]2(O)[C@@]3(C)[C@@H](O)CCC(C)(C)[C@@H]3[C@H](O)[C@H](OC(C)=O)[C@@]2(C)O1` [forskolin] the “cells displaying both nuclear and cytosolic EGFP-MK5” value [4] was “approximately 84%” and the “cells displaying both nuclear and cytosolic EGFP-MK5” value ([4]; listed as Forskolin) was 84%.

For `O=C(O[C@@H]1Cc2c(O)cc(O)cc2O[C@@H]1c1cc(O)c(O)c(O)c1)c1cc(O)c(O)c(O)c1` [EGCG, epigallocatechin gallate], the IC50 (MK5 [5]) is given as < 10 µM, the “inhibition of in vitro kinase activity of ERK2” value (ERK2) is given as ~ 90% and the “inhibition of in vitro kinase activity of DYRK1A” value (DYRK1A [6]) is given as ~ 90%. The “inhibition of in vitro kinase activity of ROCK-II” value (ROCK-II) was ~ 90% and the “inhibition of in vitro kinase activity of PDK1” value (PDK1 [7]) was ~ 90%.

For `CCN1C[C@]2(COC)[C@H](O)C[C@H](OC)[C@@]34[C@@H]5C[C@@]6(O)[C@H](OC(=O)c7ccccc7)[C@@H]5[C@@](OC(C)=O)([C@@H]([C@H](OC)[C@H]23)[C@@H]14)[C@@H](O)[C@@H]6OC` [Compound 6, aconitine], the “inhibition of MK5 enzyme activity (in words)” value (MK5 [8]) was “completely blocked”.

With `CCN1C[C@]2(COC)[C@H](O)C[C@H](OC)[C@]34C1[C@H]([C@H](OC)[C@H]23)[C@]1(O)[C@H]2[C@@H](O)[C@](O)(C[C@H]24)[C@@H](OC)[C@@H]1O` [Compound 8, aconine] the Ki (MK5 [8]) was 301 µM, the “IC50 MK5 (in words)” value (MK5 [8]; dose-response, PRAKtide substrate) was “in the mM range” and the “inhibition of MK5 enzyme activity (in words)” value (MK5 [8]) was “completely blocked”. For the same compound, the “mode of inhibition against ATP” value (MK5 [8]; varying ATP concentrations, Lineweaver-Burk) was “ATP-competitive”.
